{"source": "ChEMBL document CHEMBL3608218", "about": "“Optimization of a Dibenzodiazepine Hit to a Potent and Selective Allosteric PAK1 Inhibitor” (ACS Med Chem Lett, 2015)", "key": {"[1]": {"target": "T1, Serine/threonine-protein kinase PAK 1 (Homo sapiens, UniProt Q13153)", "T1 sequence (Q13153 whole entry)": "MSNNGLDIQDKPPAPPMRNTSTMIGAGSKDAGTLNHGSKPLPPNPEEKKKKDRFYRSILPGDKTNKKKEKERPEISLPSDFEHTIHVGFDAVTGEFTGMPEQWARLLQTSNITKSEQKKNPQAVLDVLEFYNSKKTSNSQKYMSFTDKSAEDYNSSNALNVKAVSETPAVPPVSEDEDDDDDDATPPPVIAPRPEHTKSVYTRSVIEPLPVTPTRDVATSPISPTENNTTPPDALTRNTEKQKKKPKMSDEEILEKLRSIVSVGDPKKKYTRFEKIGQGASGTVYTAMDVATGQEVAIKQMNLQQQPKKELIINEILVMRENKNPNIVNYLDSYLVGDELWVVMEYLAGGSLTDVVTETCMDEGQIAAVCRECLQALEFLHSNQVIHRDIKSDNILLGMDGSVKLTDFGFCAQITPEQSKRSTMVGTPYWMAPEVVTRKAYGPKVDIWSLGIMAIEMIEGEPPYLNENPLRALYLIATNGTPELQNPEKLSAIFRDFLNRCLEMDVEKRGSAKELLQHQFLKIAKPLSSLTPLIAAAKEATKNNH", "assay": "Inhibition of wild type dephosphorylated form of PAK1 (249 to 545) (unknown origin) expressed in Escherichia coli using 5-Fluo-Ahx-AKRRRLSSLRA-COOH as substrate preincubated for 60 mins followed by substrate addition measured after 60 mins by Caliper assay"}, "[2]": {"target": "T1, Serine/threonine-protein kinase PAK 1", "assay": "Binding affinity to PAK1 (unknown origin) expressed in HEK293 cells after 1 hr by qPCR analysis", "type": "cell-based"}, "[3]": {"target": "T2, Serine/threonine-protein kinase PAK 2 (Homo sapiens, UniProt Q13177)", "T2 sequence (Q13177 whole entry)": "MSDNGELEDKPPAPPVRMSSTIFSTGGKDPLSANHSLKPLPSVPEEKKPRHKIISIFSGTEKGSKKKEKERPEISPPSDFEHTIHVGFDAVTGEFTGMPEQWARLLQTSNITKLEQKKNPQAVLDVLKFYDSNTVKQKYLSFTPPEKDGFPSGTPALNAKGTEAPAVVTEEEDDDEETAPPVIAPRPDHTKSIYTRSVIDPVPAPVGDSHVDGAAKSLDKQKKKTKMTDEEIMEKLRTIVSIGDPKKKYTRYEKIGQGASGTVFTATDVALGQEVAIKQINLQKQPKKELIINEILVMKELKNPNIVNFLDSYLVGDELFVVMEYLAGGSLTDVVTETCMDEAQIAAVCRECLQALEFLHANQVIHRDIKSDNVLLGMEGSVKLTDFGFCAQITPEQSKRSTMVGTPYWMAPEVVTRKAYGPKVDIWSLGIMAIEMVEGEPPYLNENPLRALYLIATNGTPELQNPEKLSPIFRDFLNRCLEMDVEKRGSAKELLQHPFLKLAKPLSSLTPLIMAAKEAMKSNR", "assay": "Binding affinity to PAK2 (unknown origin) expressed in HEK293 cells after 1 hr by qPCR analysis", "type": "cell-based"}, "[4]": {"target": "Serine/threonine-protein kinase PAK 3 (Homo sapiens, UniProt O75914)", "sequence (O75914 whole entry)": "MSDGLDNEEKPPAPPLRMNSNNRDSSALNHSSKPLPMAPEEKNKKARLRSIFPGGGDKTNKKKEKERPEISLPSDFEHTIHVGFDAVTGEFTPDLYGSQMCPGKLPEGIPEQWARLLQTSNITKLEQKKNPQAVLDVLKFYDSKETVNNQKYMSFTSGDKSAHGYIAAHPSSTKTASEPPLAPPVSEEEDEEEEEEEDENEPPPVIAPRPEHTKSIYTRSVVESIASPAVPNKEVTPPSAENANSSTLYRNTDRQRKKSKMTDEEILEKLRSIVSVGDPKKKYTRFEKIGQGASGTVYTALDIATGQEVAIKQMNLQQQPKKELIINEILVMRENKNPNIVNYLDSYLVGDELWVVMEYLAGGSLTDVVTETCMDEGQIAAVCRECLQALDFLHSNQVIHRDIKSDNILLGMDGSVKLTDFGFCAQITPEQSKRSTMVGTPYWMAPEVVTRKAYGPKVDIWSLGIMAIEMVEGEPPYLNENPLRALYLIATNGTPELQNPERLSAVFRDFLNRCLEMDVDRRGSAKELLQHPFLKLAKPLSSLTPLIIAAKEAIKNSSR", "assay": "Binding affinity to PAK3 (unknown origin) expressed in HEK293 cells after 1 hr by qPCR analysis", "type": "cell-based"}, "[5]": {"target": "T3, Serine/threonine-protein kinase PAK 4 (Homo sapiens, UniProt O96013)", "T3 sequence (O96013 whole entry)": "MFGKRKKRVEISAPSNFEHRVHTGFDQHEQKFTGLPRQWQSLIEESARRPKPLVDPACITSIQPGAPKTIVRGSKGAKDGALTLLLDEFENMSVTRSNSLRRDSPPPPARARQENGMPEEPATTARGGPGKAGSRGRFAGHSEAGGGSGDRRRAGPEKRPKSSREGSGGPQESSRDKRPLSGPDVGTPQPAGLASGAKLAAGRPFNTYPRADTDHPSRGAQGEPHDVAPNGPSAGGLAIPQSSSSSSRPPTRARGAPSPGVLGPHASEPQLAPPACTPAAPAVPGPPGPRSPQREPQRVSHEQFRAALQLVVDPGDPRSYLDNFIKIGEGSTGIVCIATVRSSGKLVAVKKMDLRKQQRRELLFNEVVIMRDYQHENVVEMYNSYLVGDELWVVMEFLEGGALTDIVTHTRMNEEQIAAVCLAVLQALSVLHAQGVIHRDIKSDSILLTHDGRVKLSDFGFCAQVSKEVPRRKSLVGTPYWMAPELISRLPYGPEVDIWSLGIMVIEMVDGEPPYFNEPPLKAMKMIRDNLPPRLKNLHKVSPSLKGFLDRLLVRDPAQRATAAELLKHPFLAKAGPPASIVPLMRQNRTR", "assay": "Binding affinity to PAK4 (unknown origin) expressed in HEK293 cells after 1 hr by qPCR analysis", "type": "cell-based"}, "[6]": {"target": "T4, Serine/threonine-protein kinase PAK 6 (Homo sapiens, UniProt Q9NQU5)", "T4 sequence (Q9NQU5 whole entry)": "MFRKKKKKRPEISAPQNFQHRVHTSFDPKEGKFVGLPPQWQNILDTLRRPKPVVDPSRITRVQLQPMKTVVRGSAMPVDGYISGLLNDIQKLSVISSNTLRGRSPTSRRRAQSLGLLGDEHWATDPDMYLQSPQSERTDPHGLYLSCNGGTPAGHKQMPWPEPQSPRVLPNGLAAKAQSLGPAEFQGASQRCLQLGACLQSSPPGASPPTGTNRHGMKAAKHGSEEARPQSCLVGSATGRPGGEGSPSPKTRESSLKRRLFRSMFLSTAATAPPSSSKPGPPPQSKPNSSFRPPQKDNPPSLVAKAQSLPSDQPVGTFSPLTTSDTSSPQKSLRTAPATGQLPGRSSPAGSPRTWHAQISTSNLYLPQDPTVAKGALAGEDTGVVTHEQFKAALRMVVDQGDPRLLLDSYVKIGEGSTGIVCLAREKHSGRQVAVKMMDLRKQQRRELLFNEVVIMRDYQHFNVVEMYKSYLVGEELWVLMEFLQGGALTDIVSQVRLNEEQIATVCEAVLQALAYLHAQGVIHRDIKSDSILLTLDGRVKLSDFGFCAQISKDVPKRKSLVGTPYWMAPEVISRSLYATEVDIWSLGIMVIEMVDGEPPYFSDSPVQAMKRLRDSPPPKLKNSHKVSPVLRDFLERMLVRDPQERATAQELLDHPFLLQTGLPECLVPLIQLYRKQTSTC", "assay": "Binding affinity to PAK6 (unknown origin) expressed in HEK293 cells after 1 hr by qPCR analysis", "type": "cell-based"}, "[7]": {"target": "T1, Serine/threonine-protein kinase PAK 1", "assay": "Inhibition of wild type phosphorylated form of PAK1 (249 to 545) (unknown origin) expressed in Escherichia coli using 5-Fluo-Ahx-AKRRRLSSLRA-COOH as substrate preincubated for 60 mins followed by substrate addition measured after 60 mins by Caliper assay"}, "Histamine H1 receptor": {"target": "Histamine H1 receptor (Homo sapiens, UniProt P35367)", "sequence (P35367 whole entry)": "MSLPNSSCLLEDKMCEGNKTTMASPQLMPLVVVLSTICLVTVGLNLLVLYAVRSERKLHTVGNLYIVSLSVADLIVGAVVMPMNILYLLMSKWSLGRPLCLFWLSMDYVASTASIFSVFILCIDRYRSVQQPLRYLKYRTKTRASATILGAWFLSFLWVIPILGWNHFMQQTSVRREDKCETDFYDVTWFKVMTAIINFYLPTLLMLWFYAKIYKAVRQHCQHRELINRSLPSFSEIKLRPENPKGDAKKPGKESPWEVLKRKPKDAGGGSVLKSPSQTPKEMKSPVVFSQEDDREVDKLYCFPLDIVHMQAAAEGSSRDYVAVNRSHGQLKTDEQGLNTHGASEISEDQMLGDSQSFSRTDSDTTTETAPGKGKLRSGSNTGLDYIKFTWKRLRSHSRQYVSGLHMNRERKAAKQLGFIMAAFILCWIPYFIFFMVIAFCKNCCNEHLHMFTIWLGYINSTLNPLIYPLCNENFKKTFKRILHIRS", "assay": "Inhibition of recombinant human histamine H1 receptor"}, "[8]": {"target": "T5, Muscarinic acetylcholine receptor M1 (Homo sapiens, UniProt P11229)", "T5 sequence (P11229 whole entry)": "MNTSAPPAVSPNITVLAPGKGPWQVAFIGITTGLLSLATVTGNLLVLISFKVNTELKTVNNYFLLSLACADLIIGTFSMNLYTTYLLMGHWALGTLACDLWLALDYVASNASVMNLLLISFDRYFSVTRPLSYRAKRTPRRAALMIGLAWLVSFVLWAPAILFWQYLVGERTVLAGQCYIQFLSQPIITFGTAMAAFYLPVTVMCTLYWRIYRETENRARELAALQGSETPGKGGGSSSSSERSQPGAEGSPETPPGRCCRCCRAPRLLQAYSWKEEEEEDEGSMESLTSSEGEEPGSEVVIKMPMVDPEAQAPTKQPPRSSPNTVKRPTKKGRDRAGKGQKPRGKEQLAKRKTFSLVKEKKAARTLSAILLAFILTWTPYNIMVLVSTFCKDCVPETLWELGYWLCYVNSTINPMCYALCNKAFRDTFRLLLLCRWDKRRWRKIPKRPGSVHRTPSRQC", "assay": "Inhibition of recombinant human muscarinic M1 receptor"}, "[9]": {"target": "T1, Serine/threonine-protein kinase PAK 1", "assay": "Non-ATP competitive inhibition of full-length human PAK1 assessed as phosphate incorporation onto MBP preincubated for 5 mins followed by Cdc42, MBP, and mixture of ATP and [32P]-gamma-ATP addition measured after 20 mins by scintillation counting analysis"}, "[10]": {"target": "T3, Serine/threonine-protein kinase PAK 4", "assay": "Inhibition of PAK4 kinase domain (300 to 591) (unknown origin) assessed as phosphate incorporation onto MBP preincubated for 5 mins followed by Cdc42, MBP, and mixture of ATP and [32P]-gamma-ATP addition measured after 20 mins by scintillation counting analysis"}, "[11]": {"target": "Serine/threonine-protein kinase PAK 5 (Homo sapiens, UniProt Q9P286)", "sequence (Q9P286 whole entry)": "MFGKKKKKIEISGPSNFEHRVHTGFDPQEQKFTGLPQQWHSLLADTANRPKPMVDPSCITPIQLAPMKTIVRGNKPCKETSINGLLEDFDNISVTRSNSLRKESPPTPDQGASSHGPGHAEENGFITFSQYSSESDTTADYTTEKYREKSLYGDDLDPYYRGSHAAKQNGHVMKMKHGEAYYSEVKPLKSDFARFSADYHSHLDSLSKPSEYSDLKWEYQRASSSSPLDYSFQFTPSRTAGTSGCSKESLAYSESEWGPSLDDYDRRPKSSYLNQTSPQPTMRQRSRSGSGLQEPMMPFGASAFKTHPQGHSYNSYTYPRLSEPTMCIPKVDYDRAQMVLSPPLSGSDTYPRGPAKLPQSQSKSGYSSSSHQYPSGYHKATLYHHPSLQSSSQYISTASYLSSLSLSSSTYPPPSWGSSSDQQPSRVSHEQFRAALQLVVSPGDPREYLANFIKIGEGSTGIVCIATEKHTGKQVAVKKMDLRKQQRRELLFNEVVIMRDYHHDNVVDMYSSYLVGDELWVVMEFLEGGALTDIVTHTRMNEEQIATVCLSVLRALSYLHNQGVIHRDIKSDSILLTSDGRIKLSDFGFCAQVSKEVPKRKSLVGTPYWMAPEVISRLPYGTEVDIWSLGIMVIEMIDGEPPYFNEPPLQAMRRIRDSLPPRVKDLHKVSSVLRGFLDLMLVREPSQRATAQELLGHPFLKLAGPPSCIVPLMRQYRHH", "assay": "Inhibition of full length PAK5 (unknown origin) expressed in HEK293 cells assessed as phosphate incorporation onto MBP preincubated for 5 mins followed by Cdc42, MBP, and mixture of ATP and [32P]-gamma-ATP addition measured after 20 mins by scintillation counting analysis", "type": "cell-based"}, "[12]": {"target": "T4, Serine/threonine-protein kinase PAK 6", "assay": "Inhibition of full length human PAK6 assessed as phosphate incorporation onto MBP preincubated for 5 mins followed by Cdc42, MBP, and mixture of ATP and [32P]-gamma-ATP addition measured after 20 mins by scintillation counting analysis"}, "[13]": {"assay": "Aqueous solubility of the compound at pH 6.8", "type": "physicochemical", "settings": "buffer"}, "[14]": {"assay": "Aqueous solubility of the compound at pH 4", "type": "physicochemical", "settings": "buffer"}, "[15]": {"assay": "Permeability of the compound by PAMPA", "type": "physicochemical", "procedure,_shortened": "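PAMPA permeability was expressed as a calculated fraction absorbed (cFA).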"}, "[16]": {"assay": "Apparent permeability across apical to basolateral side in human Caco2 cells", "type": "ADME, cell-based", "settings": "Caco-2"}, "Cytochrome P450 3A4": {"target": "Cytochrome P450 3A4 (Homo sapiens, UniProt P08684)", "assay": "Inhibition of CYP3A4 midazolam site (unknown origin)", "type": "ADME"}, "Cytochrome P450 2D6": {"target": "Cytochrome P450 2D6 (Homo sapiens, UniProt P10635)", "sequence (P10635 whole entry)": "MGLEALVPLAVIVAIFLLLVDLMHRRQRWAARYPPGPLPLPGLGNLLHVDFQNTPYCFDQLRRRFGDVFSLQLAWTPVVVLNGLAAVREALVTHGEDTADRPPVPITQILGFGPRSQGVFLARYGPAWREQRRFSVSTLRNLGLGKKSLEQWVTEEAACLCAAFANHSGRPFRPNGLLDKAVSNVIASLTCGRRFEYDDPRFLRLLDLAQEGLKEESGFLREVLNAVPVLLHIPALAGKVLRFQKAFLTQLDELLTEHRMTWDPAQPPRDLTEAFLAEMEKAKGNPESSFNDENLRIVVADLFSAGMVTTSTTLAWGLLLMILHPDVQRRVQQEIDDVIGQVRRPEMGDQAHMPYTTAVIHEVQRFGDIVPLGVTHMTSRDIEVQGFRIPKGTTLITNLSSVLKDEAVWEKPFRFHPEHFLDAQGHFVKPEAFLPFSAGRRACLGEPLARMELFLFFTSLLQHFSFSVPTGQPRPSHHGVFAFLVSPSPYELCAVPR", "assay": "Inhibition of CYP2D6 (unknown origin)", "type": "ADME"}, "Cytochrome P450 2C9": {"target": "Cytochrome P450 2C9 (Homo sapiens, UniProt P11712)", "assay": "Inhibition of CYP2C9 (unknown origin)", "type": "ADME"}, "[17]": {"assay": "Half life in rat liver microsomes", "type": "ADME"}, "SU.86.86 [18]": {"test_system": "SU.86.86", "assay": "Cytotoxicity against human SU8686 cells assessed as growth inhibition at >2 uM after 5 days by CTG assay", "type": "functional, cell-based"}, "SU.86.86 [19]": {"test_system": "SU.86.86", "assay": "Cytotoxicity against human SU8686 cells assessed as growth inhibition at 0.21 uM after 5 days by CTG assay in presence of PAK2 shRNA", "type": "functional, cell-based"}, "[20]": {"target": "T2, Serine/threonine-protein kinase PAK 2", "settings": "SU8686, 0.009 to 20 uM"}, "[21]": {"target": "T2, Serine/threonine-protein kinase PAK 2", "settings": "SU8686, 6 to 20 uM"}, "[22]": {"target": "T2, Serine/threonine-protein kinase PAK 2", "settings": "SU8686, 0.21 uM"}}, "note": "pIC50, pKd: −log10 of the molar value. Active and inactive are the calls of the source. The calls are words filed in the database; no cut-off is given here."}
{"smiles": "CCN1c2ccc(F)cc2N=C(N2CCN(C)CC2)c2cc(Cl)ccc21", "values": [{"measurement": "pIC50", "setting": "[1]", "value": 6.49}, {"measurement": "pKd", "setting": "[2]", "value": 6.47}, {"measurement": "pKd", "setting": "[3]", "value": "< 4.40"}, {"measurement": "pKd", "setting": "[4]", "value": "< 4.40"}, {"measurement": "pKd", "setting": "[5]", "value": "< 4.40"}, {"measurement": "pKd", "setting": "[6]", "value": "< 4.40"}]}
{"smiles": "CN1CCN(C2=Nc3cc(F)ccc3Nc3ccc(F)cc32)CC1", "values": [{"measurement": "pIC50", "setting": "[1]", "value": 4.92}, {"measurement": "pIC50", "setting": "[7]", "value": 4.27}, {"measurement": "pIC50", "setting": "Histamine H1 receptor", "value": 9.00}, {"measurement": "pIC50", "setting": "[8]", "value": 8.22}]}
{"smiles": "Oc1ccc2ccccc2c1SSc1c(O)ccc2ccccc12", "values": [{"measurement": "pIC50", "setting": "[9]", "value": 5.60}, {"measurement": "pIC50", "setting": "[10]", "value": "< 5.00"}, {"measurement": "pIC50", "setting": "[11]", "value": "< 5.00"}, {"measurement": "pIC50", "setting": "[12]", "value": "< 5.00"}]}
{"smiles": "CC(C)NC(=O)N1CC[C@H](NC2=Nc3cc(F)ccc3N(CC(F)F)c3ccc(Cl)cc32)C1", "values": [{"measurement": "pKd", "setting": "[3]", "value": 6.40}, {"measurement": "pIC50", "setting": "Histamine H1 receptor", "value": "< 4.52"}, {"measurement": "pIC50", "setting": "[8]", "value": "< 4.52"}, {"measurement": "solubility", "setting": "[13]", "value": 55, "unit": "µM"}, {"measurement": "solubility", "setting": "[14]", "value": "> 1000", "unit": "µM"}, {"measurement": "permeability", "setting": "[15]", "value": "permeable"}, {"measurement": "Papp A→B", "setting": "[16]", "value": 0.428, "unit": "×10⁻⁶ cm/s"}, {"measurement": "INH", "setting": "Cytochrome P450 3A4", "value": 13.2, "unit": "µM"}, {"measurement": "INH", "setting": "Cytochrome P450 2D6", "value": "> 20", "unit": "µM"}, {"measurement": "INH", "setting": "Cytochrome P450 2C9", "value": 16.7, "unit": "µM"}, {"measurement": "half-life", "setting": "[17]", "value": 3.5, "unit": "min"}, {"measurement": "growth inhibition (GI)", "setting": "SU.86.86 [18]", "value": "Active"}, {"measurement": "growth inhibition (GI)", "setting": "SU.86.86 [19]", "value": "Active"}, {"measurement": "inhibition", "setting": "[20]", "value": "Active"}, {"measurement": "inhibition", "setting": "[21]", "value": "Active"}, {"measurement": "inhibition", "setting": "[22]", "value": "Active"}]}
{"smiles": "CCN1c2ccc(F)cc2N=C(N[C@H]2CCN(C(=O)NC(C)(C)C)C2)c2cc(Cl)ccc21", "values": [{"measurement": "pKd", "setting": "[3]", "value": 5.96}, {"measurement": "pKd", "setting": "[4]", "value": "< 4.40"}, {"measurement": "pKd", "setting": "[5]", "value": "< 4.40"}, {"measurement": "solubility", "setting": "[13]", "value": "< 4", "unit": "µM"}]}
{"smiles": "CCN1c2ccc(F)cc2N=C(N[C@H]2CCN(C(=O)OC(C)(C)C)C2)c2cc(Cl)ccc21", "values": [{"measurement": "pIC50", "setting": "[1]", "value": 6.72}, {"measurement": "pKd", "setting": "[2]", "value": 6.89}, {"measurement": "pKd", "setting": "[3]", "value": "< 4.40"}, {"measurement": "pKd", "setting": "[4]", "value": "< 4.40"}, {"measurement": "pKd", "setting": "[5]", "value": "< 4.40"}, {"measurement": "pKd", "setting": "[6]", "value": "< 4.40"}]}
